Results: PMC3733499 (Thrombosis and haemostasis, 2013)
Residue numbers refer to the chain shown, from its start. Numbers in names are those of the source. Blank lines part the entries; values can stand above or below the molecule they belong to. Where a SMILES comes first, the peptide text is derived from it.

Assays:
Factor Xa (Homo sapiens) = Factor Xa (Homo sapiens) (UniProt P00742); settings: cited from earlier work
Factor Va (Homo sapiens) = Factor Va (Homo sapiens) (UniProt P12259); settings: cited from earlier work
mAb S4 = experiment: Binding of mAb S4 to immobilized peptides; settings: peptide coated at 20 μM, mAb S4 26 nM, anti-mouse IgG detection
Procedure, shortened: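 Wells coated with peptide and blocked with I-Block; mAb S4 at 26 nM incubated in the wells. Bound antibody detected with anti-mouse IgG, then biotinylated secondary antibody, streptavidin-alkaline phosphatase and phosphatase substrate. Wash solution was HBS with 0.1% porcine skin gelatin and 2 mM CaCl2. Signal from noncoated blocked wells subtracted from coated wells.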

[1] = biological target: T1, prothrombinase (FXa/FVa/PL) (Homo sapiens, UniProt P00742+P12259); experiment: Purified component prothrombinase assay with FVa and PL; assay type: biochemical; settings: for FVa-dependent inhibition of prothrombinase activity: peptide preincubated 10 min with FVa/FXa/PL
T1 sequence (P00742 41-179 partner limits assumed, one chain of several): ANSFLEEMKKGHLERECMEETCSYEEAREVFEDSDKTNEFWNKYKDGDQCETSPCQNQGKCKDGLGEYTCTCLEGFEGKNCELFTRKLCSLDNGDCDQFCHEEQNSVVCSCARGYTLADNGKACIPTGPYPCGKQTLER
T1 sequence (P00742 235-488 partner limits assumed, one chain of several): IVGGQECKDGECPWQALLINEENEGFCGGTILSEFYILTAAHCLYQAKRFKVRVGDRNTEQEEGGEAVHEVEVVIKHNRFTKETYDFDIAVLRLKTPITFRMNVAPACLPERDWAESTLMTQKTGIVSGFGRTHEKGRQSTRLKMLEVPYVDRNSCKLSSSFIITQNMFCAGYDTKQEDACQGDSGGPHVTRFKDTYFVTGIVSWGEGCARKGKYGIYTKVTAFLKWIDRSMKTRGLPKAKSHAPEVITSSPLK

[2] = test system: FXa-induced clotting of PS-depleted plasma (PSdP); experiment: FXa-1-stage clotting assay without exogenous PL; assay type: cell-based, human; settings: no exogenous PL, base clotting time 98 sec
Procedure, shortened: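 Human PS-depleted plasma mixed with HBS-BSA containing purified human PS (up to 379 nM) with or without neutralizing mAb S4, plus FXa. No exogenous phospholipid added. Incubated 3 min at 37°C, recalcified with CaCl2 (33 mM stock), and clotting time measured on a coagulometer. FXa standard curves without PS (up to 19 pM as 100%) converted clotting times to % FXa activity.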

[3] = biological target: T1, prothrombinase (FXa/FVa/PL); settings: ref [9], cited from earlier work
[4] = test system: platelet and fibrin deposition; settings: PS infused without APC; ref [15]; cited from earlier work
prothrombinase (FXa/FVa) = experiment: Purified component prothrombinase assay with FVa, without PL; assay type: biochemical, human; settings: absence of PL; data not shown
Factor Va [5] = biological target: T2, Factor Va (human, UniProt P12259 29-737; P12259 1574-2224); experiment: ELISA
T2 sequence (looked up) 1: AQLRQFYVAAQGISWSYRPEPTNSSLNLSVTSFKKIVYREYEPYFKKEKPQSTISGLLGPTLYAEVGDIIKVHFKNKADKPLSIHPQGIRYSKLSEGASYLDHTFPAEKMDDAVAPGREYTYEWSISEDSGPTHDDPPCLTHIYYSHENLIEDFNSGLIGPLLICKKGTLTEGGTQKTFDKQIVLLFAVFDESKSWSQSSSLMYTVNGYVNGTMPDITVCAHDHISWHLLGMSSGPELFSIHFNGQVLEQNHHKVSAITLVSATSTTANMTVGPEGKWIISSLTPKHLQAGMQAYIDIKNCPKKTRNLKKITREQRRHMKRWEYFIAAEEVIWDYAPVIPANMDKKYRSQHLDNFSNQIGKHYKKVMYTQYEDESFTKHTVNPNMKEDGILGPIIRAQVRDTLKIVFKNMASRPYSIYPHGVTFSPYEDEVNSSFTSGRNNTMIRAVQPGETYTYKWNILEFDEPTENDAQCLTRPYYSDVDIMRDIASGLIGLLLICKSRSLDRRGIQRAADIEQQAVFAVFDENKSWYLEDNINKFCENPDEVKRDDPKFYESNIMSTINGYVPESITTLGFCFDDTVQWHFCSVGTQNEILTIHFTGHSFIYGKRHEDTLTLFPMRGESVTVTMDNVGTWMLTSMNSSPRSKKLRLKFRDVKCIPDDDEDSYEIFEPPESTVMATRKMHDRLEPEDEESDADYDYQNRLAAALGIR
T2 sequence (looked up) 2: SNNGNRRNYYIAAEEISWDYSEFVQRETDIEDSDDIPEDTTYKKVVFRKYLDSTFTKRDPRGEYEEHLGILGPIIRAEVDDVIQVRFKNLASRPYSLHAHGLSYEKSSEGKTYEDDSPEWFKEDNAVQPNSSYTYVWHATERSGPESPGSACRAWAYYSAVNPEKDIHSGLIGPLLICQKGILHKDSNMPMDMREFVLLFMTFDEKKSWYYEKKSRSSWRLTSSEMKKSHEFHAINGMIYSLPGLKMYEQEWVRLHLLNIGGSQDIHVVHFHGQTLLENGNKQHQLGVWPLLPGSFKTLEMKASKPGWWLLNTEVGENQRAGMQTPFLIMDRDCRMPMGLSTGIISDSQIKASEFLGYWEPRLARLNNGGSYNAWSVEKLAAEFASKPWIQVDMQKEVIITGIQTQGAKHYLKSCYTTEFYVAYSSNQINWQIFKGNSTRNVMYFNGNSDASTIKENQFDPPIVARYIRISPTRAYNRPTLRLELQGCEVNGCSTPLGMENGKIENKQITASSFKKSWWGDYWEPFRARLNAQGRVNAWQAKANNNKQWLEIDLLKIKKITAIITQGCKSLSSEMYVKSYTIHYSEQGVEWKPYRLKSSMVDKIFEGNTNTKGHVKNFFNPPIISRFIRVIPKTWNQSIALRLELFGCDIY

FXa = settings: recombinant; ref [39]; cited from earlier work
FVa = settings: recombinant; ref [39]; cited from earlier work
APC = settings: recombinant; ref [39]; cited from earlier work
[6] = Thr37 to Met mutation; ref [28]; cited from earlier work
[7] = test system: activated protein C (APC); settings: Thr37 to Met mutation; ref [28]; cited from earlier work
Factor Va [8] = biological target: T2, Factor Va; experiment: ELISA; remark: listed apart in the source
Factor Va [9] = biological target: T2, Factor Va; experiment: ELISA; remark: listed apart in the source

Factor Xa (Homo sapiens), sequence (P00742 235-488): as the sequence (P00742 235-488 partner limits assumed, one chain of several) above

Molecule: Protein S (from UniProt P07225)
Kd (Factor Xa (Homo sapiens)): 18 nM
Kd (Factor Va (Homo sapiens)): 33 nM

Binding of mAb S4 to immobilized peptide (mAb S4): detected
Molecule: 54–67: peptide representing PS residues 54–67 (TSR) (GLFTAARQSTNAYP; UniProt P07225 95-108, looked up, fragment)

IC50 [1]: 11000 nM
Inhibition of prothrombinase ([1]; 40 μM peptide): 90%
Molecule: CC(C)C[C@H](NC(=O)[C@H](CS)NC(=O)[C@@H](NC(=O)[C@H](CC(C)C)NC(=O)[C@H](Cc1ccc(O)cc1)NC(=O)[C@H](CCCCN)NC(=O)[C@@H]1CCCN1C(=O)[C@H](Cc1ccc(O)cc1)NC(=O)[C@H](Cc1ccccc1)NC(=O)[C@H](Cc1ccc(O)cc1)NC(=O)[C@H](CC(=O)O)NC(=O)[C@@H](N)[C@@H](C)O)C(C)C)C(=O)N[C@@H](CCCNC(=N)N)C(=O)N[C@@H](CO)C(=O)O [PSP37, TDYFYPKYLVCLRS] (H-TDYFYPKYLVCLRS-OH)

Molecule: PS: immunoaffinity-purified free plasma protein S retaining Zn^2+
Maximal prolongation of clotting time by PS [2]: 95 s
Vmax alteration by PS ([3]; at 60% inhibition): 2.2 fold
Km alteration by PS [3]: 2 fold
Inhibition of platelet and fibrin deposition [4]: inhibited platelet and fibrin deposition

FVa-dependent inhibition of prothrombinase activity [1]: did not inhibit prothrombinase
Molecule: PSP30: 14-mer peptide, PS residues 30–43 (VFENDPETDYFYPK; UniProt P07225 71-84, looked up, fragment)

FVa-dependent inhibition of prothrombinase activity [1]: did not inhibit prothrombinase
Molecule: PSP48: 14-mer peptide, PS residues 48–61 (LRSFQTGLFTAARQ; UniProt P07225 89-102, looked up, fragment)

Molecule: Phospholipase A2
Effect of phospholipase A2 on PS inhibition (prothrombinase (FXa/FVa)): no effect on PS inhibition
Effect of phospholipase A2 on prothrombinase activity (prothrombinase (FXa/FVa)): no effect on prothrombinase activity
Effect of phospholipase A2 on prothrombinase activity ([1]; mixtures that contained PL, data not shown): greatly diminished

binding result (Factor Va [5]): binds
B1: Protein S (natural protein, human, UniProt P07225 42-676, looked up)
chain: ANSLLEETKQGNLERECIEELCNKEEAREVFENDPETDYFYPKYLVCLRSFQTGLFTAARQSTNAYPDLRSCVNAIPDQCSPLPCNEDGYMSCKDGKASFTCTCKPGWQGEKCEFDINECKDPSNINGGCSQICDNTPGSYHCSCKNGFVMLSNKKDCKDVDECSLKPSICGTAVCKNIPGDFECECPEGYRYNLKSKSCEDIDECSENMCAQLCVNYPGGYTCYCDGKKGFKLAQDQKSCEVVSVCLPLNLDTKYELLYLAEQFAGVVLYLKFRLPEISRFSAEFDFRTYDSEGVILYAESIDHSAWLLIALRGGKIEVQLKNEHTSKITTGGDVINNGLWNMVSVEELEHSISIKIAKEAVMDINKPGPLFKPENGLLETKVYFAGFPRKVESELIKPINPRLDGCIRSWNLMKQGASGIKEIIQEKQNKHCLVTVEKGSYYPGSGIAQFHIDYNNVSSAEGWHVNVTLNIRPSTGTGVMLALVSGNNTVPFAVSLVDSTSEKSQDILLSVENTVIYRIQALSLCSDQQSHLEFRVNRNNLELSTPLKIETISHEDLQRQLAVLDKAMKAKVATYLGGLPDVPFSATPVNAFYNGCMEVNINGVQLDLDEAISKHNDIRAHSCPSVWKKTKNS

B2: K155E PS: recombinant K155E PS, prevalent Japanese mutation (protein, UniProt P07225 42-676, looked up, variant K155E)
Vitamin K-dependent protein S: B1 chain with K155E
Binding to FXa (FXa): defective binding to FXa and to APC
Binding to FVa (FVa): normal binding to FVa
Binding to APC (APC): defective binding to FXa and to APC

B3: T37M PS: recombinant PS with mutation of Thr37 to Met (protein, UniProt P07225 42-676, looked up, variant T37M)
Vitamin K-dependent protein S: B1 chain with T37M
Affinity for phospholipids [6]: diminished affinity for phospholipids
Decrease in APC cofactor activity [7]: 3.6 fold

IC50 (Factor Va [8]): 15000 nM
Kd (Factor Va [9]): 14 nM
Molecule: TDYFYPKYLVCLRS [Peptide PSP37 (protein S residues 37-50)]
